Four compounds from article PMC7127808 (Biochimie, 2017) can be followed below.

One series has as its system Wistar rats. Description: Mortality and spontaneous behavior after intraperitoneal injection. The class given is in vivo. The note with it: 3 μg/g b.w. intraperitoneal, compared to the vehicle group (not shown).
Another series concerns the target T1, rat APN activity (Rattus norvegicus, UniProt P15684).
T1 sequence (P15684 1-965): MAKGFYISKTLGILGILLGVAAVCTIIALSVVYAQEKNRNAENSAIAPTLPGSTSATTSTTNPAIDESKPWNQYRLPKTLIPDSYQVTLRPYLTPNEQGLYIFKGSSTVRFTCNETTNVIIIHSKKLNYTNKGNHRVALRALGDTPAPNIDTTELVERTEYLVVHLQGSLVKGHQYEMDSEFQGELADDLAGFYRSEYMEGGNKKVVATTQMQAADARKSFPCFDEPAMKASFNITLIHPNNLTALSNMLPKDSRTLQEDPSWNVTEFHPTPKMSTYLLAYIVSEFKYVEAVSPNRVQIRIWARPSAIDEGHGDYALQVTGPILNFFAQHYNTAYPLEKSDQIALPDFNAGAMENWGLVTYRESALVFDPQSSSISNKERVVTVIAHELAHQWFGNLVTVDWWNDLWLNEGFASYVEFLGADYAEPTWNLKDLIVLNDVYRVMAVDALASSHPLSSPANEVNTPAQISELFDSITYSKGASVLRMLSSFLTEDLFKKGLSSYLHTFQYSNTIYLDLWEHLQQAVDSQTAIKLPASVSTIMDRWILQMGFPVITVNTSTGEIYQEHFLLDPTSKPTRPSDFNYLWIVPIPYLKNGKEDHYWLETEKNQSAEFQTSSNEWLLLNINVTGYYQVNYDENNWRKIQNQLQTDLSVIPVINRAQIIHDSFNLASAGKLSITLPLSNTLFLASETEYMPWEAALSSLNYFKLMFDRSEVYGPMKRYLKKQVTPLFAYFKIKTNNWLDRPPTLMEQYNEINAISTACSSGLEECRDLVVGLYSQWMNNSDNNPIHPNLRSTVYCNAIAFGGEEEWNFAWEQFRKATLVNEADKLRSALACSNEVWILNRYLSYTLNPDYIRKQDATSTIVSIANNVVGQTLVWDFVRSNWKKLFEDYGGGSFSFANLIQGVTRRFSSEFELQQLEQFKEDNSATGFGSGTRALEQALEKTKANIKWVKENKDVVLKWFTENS
Description: In vivo effects of inhibitors on APN activity in rat organs. The note with it: for blood-brain barrier crossing: inferred from inhibition of APN activity in the brain of rats. The procedure, abridged: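 Wistar rats (80–100 days, 260–300 g) got one intraperitoneal injection of inhibitor, 3 μg/g body weight in 100 μL 0.9% saline, or saline alone (n = 6 per group). Decapitation 1 h later; organs frozen, stored at −70 °C. NaCl-washed membranes from 10% (w/v) homogenates in 50 mM Tris-HCl pH 8. APN kinetic assay as for porcine APN, 30 min. Mean ± SD; ANOVA, Tukey-Kramer.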

The target in series [1] is Human placental aminopeptidase N (hAPN) (Homo sapiens, UniProt P15144). Description: Human placental aminopeptidase N. The note with it: read-out: IC50 vs hAPN; 30 min pre-incubation; substrate at KM; n = 4. The class given is biochemical.
For series [2], the target named is T2, Porcine kidney APN (pAPN) (Sus scrofa, UniProt P15145).
T2 sequence (P15145 1-963): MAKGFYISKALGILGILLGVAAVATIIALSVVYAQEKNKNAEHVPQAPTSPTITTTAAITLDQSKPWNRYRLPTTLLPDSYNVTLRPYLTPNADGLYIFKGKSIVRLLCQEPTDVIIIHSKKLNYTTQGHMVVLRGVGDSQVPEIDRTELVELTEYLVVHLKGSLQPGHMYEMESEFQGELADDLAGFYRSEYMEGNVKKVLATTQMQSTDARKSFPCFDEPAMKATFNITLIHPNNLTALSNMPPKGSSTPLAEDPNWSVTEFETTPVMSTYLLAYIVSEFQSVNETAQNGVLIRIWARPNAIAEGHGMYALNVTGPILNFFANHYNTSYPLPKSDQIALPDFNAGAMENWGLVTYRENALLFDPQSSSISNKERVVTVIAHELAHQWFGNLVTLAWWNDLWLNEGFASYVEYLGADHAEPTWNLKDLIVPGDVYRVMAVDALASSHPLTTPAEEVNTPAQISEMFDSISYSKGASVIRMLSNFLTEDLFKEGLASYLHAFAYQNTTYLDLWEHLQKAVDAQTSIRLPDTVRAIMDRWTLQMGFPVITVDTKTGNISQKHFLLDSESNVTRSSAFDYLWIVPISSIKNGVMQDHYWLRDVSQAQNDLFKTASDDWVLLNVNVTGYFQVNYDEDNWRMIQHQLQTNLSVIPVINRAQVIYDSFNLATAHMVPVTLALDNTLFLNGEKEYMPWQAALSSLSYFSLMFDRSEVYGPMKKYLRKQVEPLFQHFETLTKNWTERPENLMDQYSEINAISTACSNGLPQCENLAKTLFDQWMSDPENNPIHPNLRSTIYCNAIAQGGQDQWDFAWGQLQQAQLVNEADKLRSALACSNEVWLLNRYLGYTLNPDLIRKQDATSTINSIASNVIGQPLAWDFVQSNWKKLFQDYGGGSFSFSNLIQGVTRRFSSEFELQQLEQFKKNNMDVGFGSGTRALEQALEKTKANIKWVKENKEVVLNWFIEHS
Description: Porcine kidney APN. The conditions noted are these: for Inhibition Type: Table 1, hAPN and pAPN, Lineweaver-Burk diagnosis (hAPN data not shown); for α (pAPN): factor between αKi and Ki vs pAPN; for IC50: read-out: IC50 vs pAPN, 30 min pre-incubation, substrate at KM, n = 4. The series is classed as biochemical.

Series [3] has as its target porcine kidney cortex glutamyl aminopeptidase (porcine aminopeptidase A; pAPA) (Sus scrofa, UniProt Q95334). Description: Porcine aminopeptidase A. The series is classed as biochemical. The note with it: read-out: IC50 vs pAPA; dose-response, L-Glu-pNA. The procedure, abridged:
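Microsomes from porcine kidney cortex, prepared as for placental APN, used at 1 mg/mL in 50 mM Tris-HCl pH 8, 0.1% Triton X100, 1 mM CaCl2. Substrate L-Glu-pNA at or below one KM. p-Nitroaniline release read at 405 nm every 15 s for 5 min, 37 °C. Test compounds came from 10 mM DMSO stocks diluted in buffer. IC50 came from nonlinear regression of dose-response data.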

Setting [4] is: rat, 3 μg/g b.w. intraperitoneal, 60 min, vs saline injected animals.

SMILES strings stand for the structures.

What is called IC50 is the concentration at which inhibition is half-maximal.

Chain of porcine kidney cortex glutamyl aminopeptidase (porcine aminopeptidase A; pAPA) (Q95334 whole entry): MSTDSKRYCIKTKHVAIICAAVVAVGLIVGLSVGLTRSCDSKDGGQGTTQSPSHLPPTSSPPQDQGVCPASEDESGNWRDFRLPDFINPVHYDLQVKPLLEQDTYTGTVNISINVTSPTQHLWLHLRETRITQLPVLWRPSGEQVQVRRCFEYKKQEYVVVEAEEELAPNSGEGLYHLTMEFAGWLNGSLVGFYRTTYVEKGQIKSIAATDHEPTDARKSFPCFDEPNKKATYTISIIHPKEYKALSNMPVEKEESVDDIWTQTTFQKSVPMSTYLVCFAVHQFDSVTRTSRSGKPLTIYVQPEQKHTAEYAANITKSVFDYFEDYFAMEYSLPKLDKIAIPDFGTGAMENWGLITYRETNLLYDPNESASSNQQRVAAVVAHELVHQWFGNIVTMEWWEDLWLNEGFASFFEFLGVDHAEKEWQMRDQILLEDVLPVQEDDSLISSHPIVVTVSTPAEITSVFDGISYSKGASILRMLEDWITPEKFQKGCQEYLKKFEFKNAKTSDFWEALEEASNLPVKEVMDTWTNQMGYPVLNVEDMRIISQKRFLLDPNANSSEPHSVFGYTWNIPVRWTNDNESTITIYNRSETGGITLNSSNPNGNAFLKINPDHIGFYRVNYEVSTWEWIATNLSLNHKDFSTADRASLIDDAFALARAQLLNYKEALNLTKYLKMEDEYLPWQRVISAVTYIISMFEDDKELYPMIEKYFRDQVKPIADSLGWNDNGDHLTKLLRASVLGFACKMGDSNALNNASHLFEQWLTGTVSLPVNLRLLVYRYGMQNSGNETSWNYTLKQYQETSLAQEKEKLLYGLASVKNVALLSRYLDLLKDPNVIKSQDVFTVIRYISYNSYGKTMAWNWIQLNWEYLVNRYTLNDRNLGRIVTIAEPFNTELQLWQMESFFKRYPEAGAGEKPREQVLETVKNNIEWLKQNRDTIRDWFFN
Chain of Human placental aminopeptidase N (hAPN) (P15144 whole entry): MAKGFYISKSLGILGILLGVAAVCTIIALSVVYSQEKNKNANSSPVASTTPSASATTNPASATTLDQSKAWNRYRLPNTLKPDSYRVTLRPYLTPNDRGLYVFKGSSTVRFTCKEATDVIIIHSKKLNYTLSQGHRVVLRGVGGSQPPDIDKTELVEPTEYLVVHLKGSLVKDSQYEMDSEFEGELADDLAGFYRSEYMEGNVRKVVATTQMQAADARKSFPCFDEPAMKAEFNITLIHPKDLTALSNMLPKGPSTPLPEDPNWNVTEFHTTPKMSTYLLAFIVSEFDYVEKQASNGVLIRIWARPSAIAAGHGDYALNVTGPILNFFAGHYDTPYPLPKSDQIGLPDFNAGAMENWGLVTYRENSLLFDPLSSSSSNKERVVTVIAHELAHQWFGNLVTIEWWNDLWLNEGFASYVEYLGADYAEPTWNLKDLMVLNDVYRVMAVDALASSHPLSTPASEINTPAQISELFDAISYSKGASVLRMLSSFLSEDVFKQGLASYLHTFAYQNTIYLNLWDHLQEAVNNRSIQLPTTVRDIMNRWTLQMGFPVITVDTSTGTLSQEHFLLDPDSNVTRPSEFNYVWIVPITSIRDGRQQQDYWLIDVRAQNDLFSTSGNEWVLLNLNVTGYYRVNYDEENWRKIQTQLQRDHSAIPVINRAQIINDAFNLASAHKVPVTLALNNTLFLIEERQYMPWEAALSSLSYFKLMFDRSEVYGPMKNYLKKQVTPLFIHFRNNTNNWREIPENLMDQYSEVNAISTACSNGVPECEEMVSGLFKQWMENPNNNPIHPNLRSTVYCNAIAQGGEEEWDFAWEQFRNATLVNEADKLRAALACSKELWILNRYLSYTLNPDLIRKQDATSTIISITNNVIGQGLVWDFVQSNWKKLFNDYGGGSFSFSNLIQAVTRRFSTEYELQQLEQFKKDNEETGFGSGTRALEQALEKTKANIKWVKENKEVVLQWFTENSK

On to `O=C(NNC(=NS(=O)(=O)c1ccc(-n2nc(C(F)(F)F)cc2-c2cccs2)cc1)N1CCCC1)c1ccc(Cl)cc1` [BTB07018, N1-[[2-(4-chlorobenzoyl)hydrazino](tetrahydro-1H-pyrrol-1-yl)methylidene]-4-[5-(2-thienyl)-3-(trifluoromethyl)-1H-pyrazol-1-yl]benzene-1-sulfonamide], for which the “mortality or change in rat spontaneous behavior” value (“mortality or change” below) with Wistar rats is “did not induce any mortality or change in rat spontaneous behavior”. In addition, the blood-brain barrier crossing entry at rat APN activity is recorded as “crossed the blood-brain barrier”. In addition, on rat APN activity (setting [4]), the “APN activity in brain” value is “decreased APN activity”, the “APN activity in kidney” value is on record as “decreased APN activity” and the “APN activity in liver” value was “decreased APN activity”. Moreover, the IC50 in series [1] was determined as 2.67 ± 0.11 µM. Also, in series [2], the “Inhibition Type” value was “Non-competitive α > 1”, the “α (pAPN)” value was 1.82 and the concentration for half-maximal inhibition (IC50) turned out to be 2.29 ± 0.1 µM. The IC50 in series [3] stood at 4.74 ± 0.1 µM.

As to `C(=C1c2ccccc2-c2c1ccc1ccccc21)c1cc2c3c(cccc3c1)-c1ccccc1-2` [BTB11079, 2-(7H-benzo[c]fluoren-7-ylidenmethyl)fluoranthene], the “mortality or change” value in the series on Wistar rats is “did not induce any mortality or change in rat spontaneous behavior”. Besides, in series [2], the “Inhibition Type” value is “Non-competitive α > 1”, the “α (pAPN)” value was 11.40 and the half-inhibitory concentration (IC50) came to 2.95 ± 0.1 µM. The IC50 in series [3] is 3.88 ± 0.11 µM.

Consider `CC(C)C[C@H](NC(=O)[C@@H](O)[C@H](N)Cc1ccccc1)C(=O)O` [Bestatin, reference compound], for which, in series [2], the “Inhibition Type” value was “Non-competitive α > 1” and the “α (pAPN)” value was 5.97.

For `N#Cc1cc(Cc2ccc3c(ccc4ccccc43)c2C#N)cc2c1ccc1ccccc12` [JFD00064, 2-[(1-cyano-3-phenanthryl)methyl]phenanthrene-1-carbonitrile], the “mortality or change” value in the series on Wistar rats is “did not induce any mortality or change in rat spontaneous behavior”. The blood-brain barrier crossing entry on rat APN activity was “crossed the blood-brain barrier”. For the same compound, at rat APN activity (setting [4]), the “APN activity in brain” value is recorded as “decreased APN activity”, the “APN activity in kidney” value is recorded as “decreased APN activity”, the “APN activity in liver” value is listed as “decreased APN activity” and the “APN activity in pancreas” value is on record as “inhibited the APN activity”. In series [2], the “Inhibition Type” value is given as “Non-competitive α > 1”, the “α (pAPN)” value is given as 2.69 and the IC50 amounted to 2.83 ± 0.1 µM. For the same compound, the IC50 in series [3] is 1.82 ± 0.11 µM.
